The values that follow come from ChEMBL document CHEMBL1152124, “Piperidine variations in search for non-imidazole histamine H(3) receptor ligands” (Bioorg Med Chem, 2008).

One test relates to Mus musculus. In words: Antagonist activity at histamine H3 receptor in po dosed Swiss mouse cerebral cortex assessed as Ntau-methylhistamine level after 90 mins by radioimmunoassay. In kind it is functional. The following applies: 1.5 h. In short, it runs like this: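 Swiss mice fasted 24 h, then dosed orally. Decapitated 90 min later; cerebral cortex homogenized in 10 vol ice-cold 0.4 M perchloric acid. Nτ-methylhistamine measured by radioimmunoassay. Response related to the maximal rise produced by ciproxifan 3 mg/kg po. At least triplicate experiments; ED50 calculated as mean with SEM.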

The target in test [1] is T1, Histamine H3 receptor (Homo sapiens, UniProt Q9Y5N1). In words: Displacement of [125I]iodoproxyfan from human recombinant histamine H3 receptor expressed in CHO-K1 cells. The class given is cell-based. In short, it runs like this: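 Stably transfected CHO-K1 cells washed and harvested in PBS, homogenized in ice-cold 50 mmol/L Na2HPO4/KH2PO4 pH 7.5. Membranes pelleted at 23,000g. Membranes incubated 60 min at 25 °C with 25 pmol/L [125I]iodoproxyfan ± competitor, in triplicate. Stopped by ice-cold medium and filtration through PEI-soaked glass fibre filters; gamma counting. Nonspecific binding defined with imetit. Ki by Cheng-Prusoff; mean of at least triplicate experiments.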

Test [2] has as its target T1, Histamine H3 receptor. In words: Displacement of [3H](R)-alpha-methylhistamine from human histamine H3 receptor expressed in rat C6 cells. The class given is cell-based.
The target of test [3] is T1, Histamine H3 receptor.

T1 sequence (Q9Y5N1 whole entry): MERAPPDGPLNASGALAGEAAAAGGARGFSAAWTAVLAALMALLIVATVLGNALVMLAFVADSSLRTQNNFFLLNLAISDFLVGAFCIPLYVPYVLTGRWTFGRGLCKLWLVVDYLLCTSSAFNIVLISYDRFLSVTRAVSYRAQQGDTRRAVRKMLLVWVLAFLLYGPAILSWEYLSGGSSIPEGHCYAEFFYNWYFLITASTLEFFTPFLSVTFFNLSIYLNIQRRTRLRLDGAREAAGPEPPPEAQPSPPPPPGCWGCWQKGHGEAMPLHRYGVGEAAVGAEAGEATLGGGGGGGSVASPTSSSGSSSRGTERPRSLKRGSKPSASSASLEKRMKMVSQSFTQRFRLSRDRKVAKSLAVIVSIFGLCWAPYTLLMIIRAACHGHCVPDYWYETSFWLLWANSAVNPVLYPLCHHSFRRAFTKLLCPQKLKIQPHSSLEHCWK

For `CCCCC1CCN(CCCOCCCc2ccccc2)CC1`, in the test on Mus musculus, the ED50 was more than 10 mg/kg. For the same compound, the Ki at Histamine H3 receptor [1] (read-out: Ki) worked out at 0.274 µM.
With `c1ccc(COCCCc2c[nH]cn2)cc1` [PROXYFAN], in the test on Mus musculus, the ED50 is more than 10 mg/kg. The Ki on Histamine H3 receptor [1] (read-out: pKi (converted)) is 0.00251 µM.
On to `c1ccc(CCCOCCCN2CCc3ccccc3C2)cc1`, for which, in the test with Mus musculus, the ED50 was more than 10 mg/kg. For the same compound, the Ki on Histamine H3 receptor [1] (read-out: Ki) was determined as 0.56 µM.
In the same order, the values of `c1ccc(CCCOCCCN2CCC(Cc3ccccc3)CC2)cc1` are more than 10 mg/kg and 0.326 µM.
For the compound `CC(C)(C)c1ccc(OCCCN2CCC(N3CCCCC3)CC2)cc1`, the ED50 with Mus musculus was more than 20 mg/kg. The Ki at Histamine H3 receptor [1] (read-out: Ki) was found to be 0.1 µM.
In the case of `C[C@H]1[C@H]2CC[C@H]3[C@@H]4CC=C5C[C@@H](N(C)C)CC[C@]5(C)[C@H]4CC[C@]23CN1C` [CONESSINE], at Histamine H3 receptor [1] (read-out: pKi (converted)), the Ki is 0.00501 µM.
With `c1ccc(CCCOCCCN2CCCCC2)cc1`, the ED50 in the test on Mus musculus was 3.7 mg/kg. Moreover, the Ki at Histamine H3 receptor [1] (read-out: pKi (converted)) is 0.00316 µM; on Histamine H3 receptor [2], 0.0031 µM.
`Clc1ccc(OCCCN2CCC(N3CCCCC3)CC2)cc1`: in the test on Mus musculus, the ED50 is more than 20 mg/kg. In addition, the Ki on Histamine H3 receptor [1] (read-out: Ki) is 0.165 µM.
Take `FC(F)(F)c1cccc(OCCN2CCC(N3CCCCC3)CC2)c1`: the Ki on Histamine H3 receptor [1] (read-out: Ki) amounted to 0.164 µM.
Regarding `COc1cccc(OCCCN2CCC(N3CCCCC3)CC2)c1`, the ED50 with Mus musculus was more than 20 mg/kg. The Ki at Histamine H3 receptor [1] (read-out: Ki) is more than 10 µM.
With `COc1cccc(OCCN2CCC(N3CCCCC3)CC2)c1`, the Ki at Histamine H3 receptor [1] (read-out: Ki) worked out at 0.132 µM.
As to `CCCC1CCN(CCCOCCCc2ccccc2)CC1`, in the test with Mus musculus, the ED50 is more than 10 mg/kg. In addition, at Histamine H3 receptor [1] (read-out: Ki), the Ki is 0.249 µM.
For `CNC(=O)c1ccc(Oc2ccc3c(c2)CCN(C2CCC2)CC3)nc1`, on Histamine H3 receptor [3], the pKb worked out at 9.3.
With `Clc1cccc(OCCN2CCC(N3CCCCC3)CC2)c1`, the Ki on Histamine H3 receptor [1] (read-out: Ki) turned out to be 0.235 µM.
As to `Cc1ccc(OCCN2CCC(N3CCCCC3)CC2)cc1`, the Ki at Histamine H3 receptor [1] (read-out: Ki) amounted to 0.3 µM.
As to `c1ccc(CCCOCCCN2CCC3CCCCC3C2)cc1` (centres undefined), in the test with Mus musculus, the ED50 is more than 10 mg/kg. Besides, at Histamine H3 receptor [1] (read-out: Ki), the Ki turned out to be 0.393 µM.
Consider `Clc1ccc(OCCN2CCC(N3CCCCC3)CC2)cc1`, for which, at Histamine H3 receptor [1] (read-out: Ki), the Ki is 0.176 µM.
`Clc1ccc(CCCOCCCN2CCCCC2)cc1` [PITOLISANT]: in the test on Mus musculus, the ED50 came to 1.6 mg/kg.
